Our source for the pKa, IC50 and ΔTm values is ChEMBL document CHEMBL1125436, “Anthracene-9,10-diones as potential anticancer agents. Synthesis, DNA-binding, and biological studies on a series of 2,6-disubstituted derivatives” (J Med Chem, 1992).

Data set [1] can be described thus: Estimated pKa value of the compound. Type of data set: physicochemical.
Data set [2] is described as follows: In vitro extracellular concentration required to reduce cell population to 50% against Walker 256 (WS) carcinoma cells. In kind it is functional, Rattus norvegicus. In short, it runs like this: (§1)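 Cells seeded at ca. […] cells mL⁻¹, grown 24 h and counted to confirm log growth, then given compound (acetic acid salt or free base) in aqueous solution. Exposure 2 days for L1210 and Walker 256, 6 days for V79. Surviving cells counted; percent growth inhibition versus untreated controls; value is extracellular concentration giving 50% reduction.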

Data set [3] relates to Nucleic Acid. Briefly: Compound was evaluated for the increase in melting temperature (delta Tm) for calf Thymus DNA on interaction with Ligand at DNAp to ligand ratio 20:1. In kind it is functional. The settings on record: Bos taurus.
A short description of data set [4]: In vitro extracellular concentration required to reduce cell population to 50% against Chinese hamster V79 cells. In kind it is functional, cell-based, Cricetulus griseus. The method in brief:
as §1

Data set [5] relates to Nucleic Acid. Briefly: Compound was evaluated for the increase in melting temperature (delta Tm) for calf Thymus DNA on interaction with Ligand at DNAp to ligand ratio 40:1. In kind it is functional. The following applies: Bos taurus.
For data set [6], the system named is Nucleic Acid. Briefly: Compound was evaluated for the increase in melting temperature (delta Tm) for calf Thymus DNA on interaction with Ligand at DNAp to ligand ratio 10:1. Type of data set: functional. The settings on record: Bos taurus.
Data set [7] concerns L1210. Briefly: In vitro extracellular concentration required to reduce cell population to 50% against L1210 leukemia cells. Type of data set: functional, cell-based. The following applies: Mus musculus. The method in brief:
as §1

The test system of data set [8] is Nucleic Acid. Briefly: Increase in Melting temperature (delta Tm) for Clostridium perfringens DNA on interaction against ligand (mole ratio of 10:1). Type of data set: functional. The method in brief:
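Working DNAP 0.10 mM and ligand 0.01 mM. Absorbance at 260 nm was followed against temperature. Tm was taken at the midpoint of the normalized curve and compared with native DNA; mean of ≥3 determinations.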

The test system of data set [9] is Nucleic Acid. Briefly: Increase in Melting temperature (delta Tm) for Calf thymus DNA on interaction against ligand (mole ratio of 10:1). Type of data set: functional. The following applies: Bos taurus.
The test system of data set [10] is Nucleic Acid. Briefly: Increase in Melting temperature (delta Tm) for Micrococcus lysodeikticus DNA on interaction against ligand (mole ratio of 10:1). Type of data set: functional. The following applies: Micrococcus luteus. In short, it runs like this: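 M. lysodeikticus DNA (28% A+T) in HNE buffer pH 7.0, dialysed and centrifuged before use; DNAP 0.10 mM with ligand 0.01 mM (10:1). A260 monitored against temperature; Tm at midpoint of normalized curve, ΔTm versus native DNA; mean of at least three determinations.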

For `O=C(CCN1CCN(CCO)CC1)Nc1ccc2c(c1)C(=O)c1ccc(NC(=O)CCN3CCN(CCO)CC3)cc1C2=O`, the pKa in data set [1] was 9.5. Further, the IC50 is 6.6 µM in data set [2], 19.5 µM in data set [4] and 4.2 µM in data set [7]. The figures for the ΔTm in data set [3], in [5] and in [6] were 4.6, 2.9 and 7.2, respectively.

For the molecule `O=C(CCN1CCOCC1)Nc1ccc2c(c1)C(=O)c1ccc(NC(=O)CCN3CCOCC3)cc1C2=O`, the pKa in data set [1] is 8. The IC50 in data set [2] stood at 4.2 µM; in [4], 1.6 µM; in data set [7], 0.57 µM. For the same molecule, the results for the ΔTm in [3] and in data set [6] were 3 and 4.9, respectively.

On to `CN1CCN(CCC(=O)Nc2ccc3c(c2)C(=O)c2ccc(NC(=O)CCN4CCN(C)CC4)cc2C3=O)CC1`, for which the pKa in data set [1] was 9. Moreover, the IC50 in [2] was determined as 3.1 µM; in data set [4] it was 1.8 µM; in data set [7] it was 1.7 µM. The ΔTm in data set [3] amounted to 4.4; in data set [6], 9.2.

`O=C(CCN1CCCCC1)Nc1ccc2c(c1)C(=O)c1ccc(NC(=O)CCN3CCCCC3)cc1C2=O`: the ΔTm in data set [8] is > 18.9; in data set [3] it was 7.3; in data set [5], 3.7; in data set [9], > 15.3; in data set [10], > 14.5; in data set [6] it was > 15.3. The pKa in [1] was 10.4. Further, the IC50 came to 2 µM in [2], 1.7 µM in [4] and 0.19 µM in data set [7].

Take `O=C(CCN1CCCCC1CCO)Nc1ccc2c(c1)C(=O)c1ccc(NC(=O)CCN3CCCCC3CCO)cc1C2=O` (centres undefined): the ΔTm in data set [8] was > 18.5; in [3], 9.2; in data set [5], 4.1; in data set [9] it was > 15.3; in data set [10] it was > 14.6; in data set [6], > 15.3. In addition, in [1], the pKa was 10. Moreover, the IC50 in data set [2] came to 3.6 µM; in data set [4], 12 µM; in [7] it was 0.28 µM.

Turning to `O=C1c2c(O)ccc(O)c2C(=O)c2c(NCCNCCO)ccc(NCCNCCO)c21` [MITOXANTRONE], the ΔTm in data set [8] is > 26.4; in [3] it was 7.4; in data set [9], > 15; in data set [10], > 11.7; in data set [6], > 15. Also, the pKa in data set [1] was 7.4. Also, the figures for the IC50 in [2] and in [7] were 0.01 µM and 0.002 µM, respectively.

For `CN1CCN(CC(=O)Nc2ccc3c(c2)C(=O)c2ccc(NC(=O)CN4CCN(C)CC4)cc2C3=O)CC1`, the pKa in [1] is 9.5. Further, the figures for the IC50 in [2], in data set [4] and in data set [7] were 4.6 µM, 4.6 µM and 6.5 µM, respectively. Moreover, the ΔTm was determined as 8.2 in data set [3], 4.2 in [5] and 13.6 in data set [6].

`CCN(CC)CC(=O)Nc1ccc2c(c1)C(=O)c1ccc(NC(=O)CN(CC)CC)cc1C2=O`: the ΔTm in data set [8] is 16.6; in data set [3] it was 7.7; in [5], 3.7; in data set [9] it was 13.5; in data set [10] it was > 16.6; in data set [6], 13.5. The pKa in [1] is 10. Besides, the IC50 in data set [2] is 19 µM; in [4] it was 18 µM; in data set [7] it was 27 µM.

Turning to `O=C(CN1CCOCC1)Nc1ccc2c(c1)C(=O)c1ccc(NC(=O)CN3CCOCC3)cc1C2=O`, the pKa in data set [1] is 7.4. In addition, the IC50 in data set [2], in data set [4] and in [7] was > 100 µM each time. Besides, the ΔTm in [3], in data set [5] and in [6] was 0.5 in each case.

Turning to `O=C(CCN1CCCCC1CO)Nc1ccc2c(c1)C(=O)c1ccc(NC(=O)CCN3CCCCC3CO)cc1C2=O` (centres undefined), in [1], the pKa is 10. Further, the IC50 in data set [2] came out at 2.8 µM; in [4], 3.6 µM; in data set [7] it was 0.5 µM. Moreover, the ΔTm in [3] was 7.9; in data set [5], 3.8; in [6], 14.4.

For `CCN(CC)CCC(=O)Nc1ccc2c(c1)C(=O)c1ccc(NC(=O)CCN(CC)CC)cc1C2=O`, the ΔTm is > 20.5 in data set [8]; 7.7 in data set [3]; 3.7 in data set [5]; > 15.5 in data set [9]; > 18.1 in data set [10]; > 15.5 in data set [6]. Moreover, in data set [1], the pKa is 10.8. The figures for the IC50 in data set [2], in [4] and in data set [7] were 2.7 µM, 2.9 µM and 0.34 µM, respectively.

With `O=C(CCN1CCC(CCO)CC1)Nc1ccc2c(c1)C(=O)c1ccc(NC(=O)CCN3CCC(CCO)CC3)cc1C2=O`, in data set [1], the pKa was 10. For the same molecule, the IC50 was determined as 5.5 µM in [2], 3.95 µM in [4] and 2.3 µM in [7]. Further, the values for the ΔTm in [3], in data set [5] and in [6] were 8.3, 4.3 and > 15, respectively.

With `O=C(CN1CCCCC1)Nc1ccc2c(c1)C(=O)c1ccc(NC(=O)CN3CCCCC3)cc1C2=O`, the ΔTm in data set [8] was determined as 19; in [3], 8.2; in data set [9] it was 14.3; in data set [10], 18.4; in data set [6], 14.3. Besides, in data set [1], the pKa was 10. Further, the IC50 is > 100 µM in data set [2], 30 µM in data set [4] and 76 µM in data set [7].

Take `O=C(CCN(CCO)CCO)Nc1ccc2c(c1)C(=O)c1ccc(NC(=O)CCN(CCO)CCO)cc1C2=O`: the ΔTm was 11.7 in data set [8]; 6.1 in [3]; 3.2 in data set [5]; 10.9 in data set [9]; > 15.7 in data set [10]; 10.9 in data set [6]. Besides, the pKa in [1] was 9. For the same molecule, the IC50 is > 100 µM in data set [2], 25.5 µM in [4] and 4.2 µM in [7].

The pKa is the negative logarithm of the acid dissociation constant. Usually IC50 stands for the concentration that inhibits the measured activity by half.
